Experimental data from ChEMBL document CHEMBL3745674, “Inhibitors of HIV-1 attachment: The discovery and structure-activity relationships of tetrahydroisoquinolines as replacements for the piperazine benzamide in the 3-glyoxylyl 6-azaindole pharmacophore” (Bioorg Med Chem Lett, 2016).

Key:
[1] = Permeability of compound at pH 5.5 by PAMPA; format: ADME; conditions: read-out: permeability
Outline: (§1)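 Passive permeability by PAMPA at pH 7.4 and pH 5.5, reported in nm/s.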

[2] = Permeability of compound at pH 7.4 by PAMPA; format: ADME; conditions: read-out: permeability; outline: as §1
[3] = Volume of distribution at steady state in rat at 1 mg/kg, iv; format: ADME, organism-based; conditions: in vivo, read-out: Vdss
Outline: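 Intravenous dosing in rat at 1 mg/kg. Plasma clearance and volume of distribution were determined.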

[4] = AUC(last) in rat at 5 mg/kg, po; format: ADME, organism-based; design: dose 5 mg/kg, time 0 - last, route oral; conditions: in vivo
Outline: (§2)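 Oral dosing in rat at 5 mg/kg in PEG 400/ethanol (90:10 v/v) vehicle.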

[5] = Cmax in rat at 5 mg/kg, po; format: ADME, organism-based; design: dose 5 mg/kg, route oral; conditions: in vivo; outline: as §2
Liver [6] = experiment: Drug metabolism in Aroclor-1254-induced rat liver S9 fraction assessed as 1-(1-hydroxy-5-(pyridin-2-yl)-3,4-dihydroisoquinolin-2(1H)-yl)-2-(4-methoxy-7-(3-methyl-1H-1,2,4-triazol-1-yl)-1H-pyrrolo[2,3-c]pyridin-3-yl)ethane-1,2-dione formation incubated at 37 degC for 4.5 hrs; format: ADME, subcellular; conditions: s9, 4.5 h
Liver [7] = experiment: Drug level in Aroclor-1254-induced rat liver S9 fraction treated with 1-(4-methoxy-7-(3-methyl-1H-1,2,4-triazol-1-yl)-1H-pyrrolo[2,3-c]pyridin-3-yl)-2-(5-(pyridin-2-yl)-3,4-dihydroisoquinolin-2(1H)-yl)ethane-1,2-dione assessed as compound formation incubated at 37 degC for 4.5 hrs; format: ADME, subcellular; conditions: s9, 4.5 h

| Compound | Papp [1] [×10⁻⁶ cm/s] | AUC(0-t) [4] [µM·h] | Cmax [5] [µM] | further results |
| --- | --- | --- | --- | --- |
| COc1cnc(-c2cc(C(=O)O)[nH]n2)c2[nH]cc(C(=O)C(=O)N3CCc4c(cccc4-c4ccccn4)C3)c12 | 3.2 |  |  |  |
| COc1cnc(-n2cnc(C)n2)c2[nH]cc(C(=O)C(=O)N3CCc4c(ncnc4-c4ccccn4)C3)c12 | 24.4 | 41 | 10 | Papp [2]: 29.4 ×10⁻⁶ cm/s; Vd [3]: 0.33 L/kg |
| COc1cnc(-n2cnc(C)n2)c2[nH]cc(C(=O)C(=O)N3CCc4c(cccc4-c4ccccn4)C3)c12 |  |  |  | Drug metabolism (Liver [6]): metabolite_detected |
| COc1cnc(-n2cnc(C)n2)c2[nH]cc(C(=O)C(=O)N3CCc4c(-c5ccccn5)cccc4C3O)c12 (stereo not given) |  |  |  | Drug metabolism (Liver [7]): metabolite_detected |
| COc1cnc(-n2cnc(C)n2)c2[nH]cc(C(=O)C(=O)N3CCN(C(=O)c4ccccc4)CC3)c12 |  | 52 | 6.4 |  |
